Assay outcomes (PubChem BioAssay)
An excerpt weighted towards active compounds, which were near 3.4% of everything screened.
TAAR1 antagonist = human TAAR1 antagonists, primary screen, Fluo-8 calcium fluorescence, CHO RD-HGA16 cells. AID 624466, 2012. 360,000 tested, 1.5% active. antagonist. Trace amine-associated receptor 1 (Homo sapiens), Q96RJ0. inhibition, % at 3 µM;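 active = inhibition above a per-plate cutoff, the mean inhibition of test compounds on that plate plus 3 SD, cut at about 49% in these data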;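 note: 0% = DMSO plus EC80 beta-PEA response and 100% = DMSO alone without agonist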
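Material: CHO RD-HGA16 cells bearing hTAAR1; compound dosing: one-point dosing, 3 µM nominal final; schedule: dye loading 75 min at 37 °C, then 30 min room temperature; measured by: calcium fluorescence with Fluo-8; control set: vehicle and agonist controls; replication: n of 1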
CHRM1 antagonist = human M1 muscarinic receptor antagonists, primary screen, CHO-K1 cells, Fluo-8 calcium fluorescence, 1536-well | CHO-K1 hM1, ACh EC80 antagonist | Muscarinic acetylcholine receptor M1 (Homo sapiens), P11229 | AID 588852, 2011 | inhibition, % at 3 µM | 360,000 tested, 1.3% active;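 active = percent inhibition above its own plate's cutoff, namely the mean of that plate's compound wells plus 3 SD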;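 note: peak over basal fluorescence ratio during 140 s after agonist addition; 0% = ACh EC80 plus DMSO and 100% = DMSO alone without agonist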
Target sequence (P11229 whole entry, looked up): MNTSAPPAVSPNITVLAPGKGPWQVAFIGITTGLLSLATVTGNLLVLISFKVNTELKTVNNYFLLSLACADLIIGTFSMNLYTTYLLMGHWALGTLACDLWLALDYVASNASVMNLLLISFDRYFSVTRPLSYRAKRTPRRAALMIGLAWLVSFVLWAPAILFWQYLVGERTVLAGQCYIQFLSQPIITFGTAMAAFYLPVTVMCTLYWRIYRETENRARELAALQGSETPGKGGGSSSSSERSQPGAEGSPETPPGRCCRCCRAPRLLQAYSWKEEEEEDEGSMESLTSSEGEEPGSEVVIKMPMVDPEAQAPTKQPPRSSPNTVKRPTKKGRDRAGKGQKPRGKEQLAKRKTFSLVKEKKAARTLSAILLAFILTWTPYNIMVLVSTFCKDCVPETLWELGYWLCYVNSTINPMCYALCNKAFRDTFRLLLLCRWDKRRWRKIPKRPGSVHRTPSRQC
M1 ag = human M1 muscarinic receptor agonists, primary screen, Fluo-8 calcium fluorescence, CHO-K1 cells, HTS; activation, % at 3 µM; Muscarinic acetylcholine receptor M1 (Homo sapiens), P11229; CHO-K1 hM1, agonist mode; 0% DMSO, 100% acetylcholine EC100; 360,000 tested, 0.33% active;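 active = activation above the run's mean compound activation plus 3 SD, cut at about 16% in these data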;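 note: peak over basal fluorescence ratio within a 140 s kinetic read after compound addition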
CHRM1 PAM = human M1 muscarinic receptor positive allosteric modulators, primary screen, CHO-K1 cells, Fluo-8 calcium fluorescence, 1536-well. CHO-K1 hM1, ACh EC20; 0% = ACh EC20, 100% = maximal ACh. 360,000 tested, 0.088% active. activation, % at 3 µM. Muscarinic acetylcholine receptor M1 (Homo sapiens), P11229; in the data active = activation above about 19%, passing the limit was not always enough
TAAR1 agonist = human TAAR1 agonists, primary screen, Fluo-8 calcium fluorescence, CHO RD-HGA16 cells; Trace amine-associated receptor 1 (Homo sapiens), Q96RJ0; activation, % at 3 µM; vehicle wells 0%, saturating PEA agonist 100%; 360,000 tested, 0.99% active;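 active = activation above the mean activation of all test compounds in the run plus 3 SD, cut at about 38% in these data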
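System: CHO-derived RD-HGA16 cells with stable Gα16 and human TAAR1 / Times: 17-24 h plating, Fluo-8 75 min 37 °C, 30 min RT / Technique: calcium-sensitive Fluo-8 signal, excitation 470-495, emission 515-575 nm / Measure: % activation relative to PEA EC100 response / Benchmarks: DMSO and PEA EC100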
TAAR1 ag conf = human TAAR1 agonists, retest of hits, confirmation, Fluo-8 calcium fluorescence, CHO RD-HGA16 cells. shares compounds with TAAR1 agonist. scaled: DMSO 0%, maximal phenethylamine 100%. activation, % at 3 µM. 2,400 tested, 82% active. AID 651783, 2012;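 active = activation above a cutoff set at the run's mean compound activation plus 3 SD, cut at about 39% in these data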
Ga16 nonsel ag = nonselective calcium mobilization agonists, CHO-Ga16 cells, counter-screen for hTAAR1 agonist project, cell-based, fluorescence, CHO-Ga16 parental line. Fluo-8 calcium fluorescence; normalized to maximal ATP response, DMSO zero. 2,400 tested, 50% active. AID 651787, 2012. shares compounds with TAAR1 agonist. activation, % at 3 µM;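 active = activation above the run cutoff, the mean activation over all tested wells plus 3 SD, cut at about 12% in these data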;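 note: 0% = DMSO wells and 100% = maximal ATP response on the peak over basal ratio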
TAAR1 desensitize = TAAR1 desensitization by agonist hits, confirmation, counter-screen for TAAR1 agonist project, cell-based, fluorescence, tachyphylaxis; CHO RD-HGA16 hTAAR1, Fluo-8 calcium, beta-PEA response inhibition; 2,400 tested, 46% active; shares compounds with TAAR1 agonist; inhibition, % at 3 µM;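 active = inhibition above the run cutoff, the mean inhibition of all test compounds plus 3 SD, cut at about 49% in these data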;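 note: beta-PEA stimulus applied at its EC80; loss of beta-PEA calcium signal after compound pretreatment read as receptor desensitization; 0% = DMSO with beta-PEA at EC80 and 100% = DMSO alone without agonist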
Ga16 antag count = inhibition of ATP-evoked calcium response in CHO-Ga16 cells, counter-screen for TAAR1 agonist project, cell-based, fluorescence. shares compounds with TAAR1 agonist. CHO-Ga16 ATP-induced calcium, Fluo-8 fluorescence. inhibition, % at 3 µM. 2,400 tested, 39% active;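 active = inhibition above the plate's mean compound inhibition plus 3 SD, computed per plate, cut at about 22% in these data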;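 note: 0% = EC80 ATP with DMSO and 100% = DMSO wells without ATP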
* = called active by the depositor.

How did Cc1cc2c(cc(C(=O)OCC(=O)NC3CCCCC3)n2C)o1 do in these assays?
TAAR1 antagonist: 52*; CHRM1 antagonist: -4; M1 ag: 0; CHRM1 PAM: 13; TAAR1 agonist: 67*; TAAR1 ag conf: 23; Ga16 nonsel ag: 34*; TAAR1 desensitize: 52*; Ga16 antag count: 42*

Results for Nc1[nH]c(C(=O)c2ccc(Cl)cc2)c(-c2ccc(Br)cc2)c1C(=O)NCc1ccc(Cl)cc1Cl ?
TAAR1 antagonist: -9; TAAR1 agonist: 0

What do the screens show for `O=C(CCn1c(=S)[nH]c2cc3c(cc2c1=O)OCO3)NCc1ccccc1Cl`?
TAAR1 antagonist: 17; CHRM1 antagonist: -8; M1 ag: -4; CHRM1 PAM: 8; TAAR1 agonist: 0

What do the screens show for `CCOC(=O)C1=CCN(S(=O)(=O)c2ccc(F)cc2)C1c1ccc(Cl)c(Cl)c1` (stereo unspecified)?
TAAR1 antagonist: 10; TAAR1 agonist: -1

How did CCCCCCCCN1C(=O)[C@H](CC(=O)NCc2ccc(OC)c(OC)c2)C[C@@]2(C(=O)OC)CCCCC=C12 do in these assays?
TAAR1 antagonist: 6; TAAR1 agonist: -2

How did CCn1c(SCC(=O)N2CCCC2)nc2c1c(=O)n(C)c(=O)n2C do in these assays?
TAAR1 antagonist: -9; CHRM1 antagonist: -14; M1 ag: -7; CHRM1 PAM: 9; TAAR1 agonist: 11

How did Nc1[nH]c(C(=O)c2ccccc2)c(-c2cc(F)ccc2Br)c1C(=O)NCCc1c[nH]c2ccccc12 do in these assays?
TAAR1 antagonist: 1; TAAR1 agonist: 2

What do the screens show for `CCCOc1c(OC)cccc1C1CC(=O)Nc2cc3c(cc21)OCCO3` (stereo unspecified)?
TAAR1 antagonist: -12; CHRM1 antagonist: -2; M1 ag: -1; CHRM1 PAM: -1; TAAR1 agonist: 39*; TAAR1 ag conf: 10; Ga16 nonsel ag: 9; TAAR1 desensitize: -10; Ga16 antag count: -2

What do the screens show for `Brc1ccc(C2=CC(c3cccs3)n3ncnc3N2)cc1` (stereo unspecified)?
TAAR1 antagonist: 110*; CHRM1 antagonist: 18; M1 ag: 28*; CHRM1 PAM: -13; TAAR1 agonist: 164*; TAAR1 ag conf: 36; Ga16 nonsel ag: 51*; TAAR1 desensitize: 62*; Ga16 antag count: 57*

What do the screens show for `COC(=O)[C@]12CCCCC=C1N(Cc1ccco1)C(=O)[C@H](CC(=O)NCc1cccs1)C2`?
TAAR1 antagonist: -6; TAAR1 agonist: 4
